In ChEMBL document CHEMBL4354867, “Validation and Characterization of Five Distinct Novel Inhibitors of Human Cytomegalovirus” (J Med Chem, 2020):
pEC50: −log10 of the molar value. Active and inactive are the calls of the source. The rule behind the calls is not given here.

Columns and labels:
[1] = system: Human betaherpesvirus 5; experiment: Inhibition of viral protein expression in HCMV Towne infected in human HFF cells assessed as reduction in UL44 expression at 3 uM treated with compound for 24 hrs followed by viral infection at MOI of 1 PFU/cell measured at 72 hrs post infection by Western blot analysis; format: functional, organism-based; conditions: strain Towne
How it was run: (§1)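 HFFs pretreated with compound, then infected with HCMV Towne at MOI 1, 0.1 or 0.01. Viral proteins in cell lysates detected at 72 hpi by SDS-PAGE (8–10%), PVDF transfer and chemiluminescent immunoblot. Images from a representative experiment.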

[2] = system: Human betaherpesvirus 5; experiment: Inhibition of viral protein expression in HCMV Towne infected in human HFF cells assessed as reduction in IE2 expression at 3 uM treated with compound following viral infection at MOI of 1 PFU/cell measured at 72 hrs post infection by Western blot analysis; format: functional, organism-based; conditions: strain Towne
How it was run: (§2)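 HFFs infected with HCMV Towne (MOI 1), then treated with compound. Lysates taken at 72 hpi, equal protein loaded on 8–10% Tris-glycine SDS-PAGE and transferred to PVDF. Primary antibodies overnight at 4 °C, HRP secondary, chemiluminescent detection; β-actin as loading control.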

[3] = system: Human alphaherpesvirus 2; experiment: Antiviral activity against HSV 2 infected in African green monkey Vero cells assessed as reduction in plaque formation incubated for 36 hrs by crystal violet staining based assay; format: functional, organism-based; conditions: vero
How it was run: (§3)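 Plaque reduction in Vero cells: virus adsorbed 60 min, then compound added in a carboxymethylcellulose overlay. Plaques counted after 36 h by crystal violet staining.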

[4] = system: Human betaherpesvirus 5; experiment: Antiviral activity against pp28-luciferase expressing HCMV Towne infected in human HFF cells assessed as reduction in viral entry by measuring viral replication at 1 to 10 uM treated with compound for 24 hrs followed by viral infection at MOI of 0.01 to 1 PFU/cell measured at 72 hrs post infection by luciferase reporter gene assay; format: functional, organism-based; conditions: strain Towne
How it was run: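 HFFs pretreated 24 h with compound, then infected with pp28-luciferase recombinant Towne HCMV (luciferase under the UL99 late promoter) at MOI 1, 0.1 or 0.01. Luciferase measured in cell lysates after 3 days. Triplicate values, mean ± SD.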

[5] = system: Human betaherpesvirus 5; experiment: Inhibition of viral protein expression in HCMV Towne infected in human HFF cells assessed as reduction in IE1 expression at 3 uM treated with compound for 24 hrs followed by viral infection at MOI of 0.01 PFU/cell measured at 72 hrs post infection by Western blot analysis; format: functional, organism-based; conditions: strain Towne; how it was run: as §1
[6] = system: Human betaherpesvirus 5; experiment: Inhibition of viral protein expression in HCMV Towne infected in human HFF cells assessed as reduction in UL84 expression at 3 uM treated with compound for 24 hrs followed by viral infection at MOI of 0.01 PFU/cell measured at 72 hrs post infection by Western blot analysis; format: functional, organism-based; conditions: strain Towne; how it was run: as §1
[7] = Antiviral activity against Mouse Cytomegalovirus Smith (ATCC VR-1399) infected in mouse MEF cells assessed as reduction in plaque formation measured after 3 days by crystal violet staining based assay; format: functional, cell-based, Murine cytomegalovirus (strain Smith); conditions: mef
How it was run: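 Plaque reduction with MCMV Smith in mouse embryonic fibroblasts, with compound in a carboxymethylcellulose overlay. Assay ended at 3 days and plaques counted after crystal violet staining.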

[8] = system: Human betaherpesvirus 5; experiment: Antiviral activity against HCMV Towne infected in human HFF cells assessed as reduction in plaque formation treated with compound following viral infection and incubated for 8 to 10 days by crystal violet staining based assay; format: functional, organism-based; conditions: Human betaherpesvirus 5, strain Towne
[9] = system: Human betaherpesvirus 5; experiment: Inhibition of viral protein expression in HCMV Towne infected in human HFF cells assessed as reduction in pp65 expression at 3 uM treated with compound following viral infection at MOI of 1 PFU/cell measured at 72 hrs post infection by Western blot analysis; format: functional, organism-based; conditions: strain Towne; how it was run: as §2
[10] = system: Human betaherpesvirus 5; experiment: Inhibition of viral protein expression in HCMV Towne infected in human HFF cells assessed as reduction in IE1 expression at 3 uM treated with compound for 24 hrs followed by viral infection at MOI of 1 PFU/cell measured at 72 hrs post infection by Western blot analysis; format: functional, organism-based; conditions: strain Towne; how it was run: as §1
[11] = system: Human betaherpesvirus 5; experiment: Inhibition of viral protein expression in HCMV Towne infected in human HFF cells assessed as reduction in pp65 expression at 3 uM treated with compound for 24 hrs followed by viral infection at MOI of 1 PFU/cell measured at 72 hrs post infection by Western blot analysis; format: functional, organism-based; conditions: strain Towne; how it was run: as §1
[12] = system: Human betaherpesvirus 5; experiment: Inhibition of viral protein expression in HCMV Towne infected in human HFF cells assessed as reduction in UL44 expression at 3 uM treated with compound for 24 hrs followed by viral infection at MOI of 0.01 PFU/cell measured at 72 hrs post infection by Western blot analysis; format: functional, organism-based; conditions: strain Towne; how it was run: as §1
[13] = system: HFF; experiment: Cytotoxicity against human HFF cells assessed as reduction in cell viability incubated for 72 hrs or 10 days by MTT assay; format: cell-based
How it was run: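 MTT assay on uninfected cells exposed to compound for 72 h or 8–10 days, matching the antiviral assay durations. MTT (5 mg/mL stock in PBS) added, then 2–3 h at 37 °C. Formazan absorbance read at 560 nm.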

[14] = system: Human betaherpesvirus 5; experiment: Inhibition of viral protein expression in HCMV Towne infected in human HFF cells assessed as reduction in IE2 expression at 3 uM treated with compound for 24 hrs followed by viral infection at MOI of 0.01 PFU/cell measured at 72 hrs post infection by Western blot analysis; format: functional, organism-based; conditions: strain Towne; how it was run: as §1
[15] = system: Human betaherpesvirus 5; experiment: Inhibition of viral protein expression in HCMV Towne infected in human HFF cells assessed as reduction in UL84 expression at 3 uM treated with compound for 24 hrs followed by viral infection at MOI of 1 PFU/cell measured at 72 hrs post infection by Western blot analysis; format: functional, organism-based; conditions: strain Towne; how it was run: as §1
[16] = system: Human alphaherpesvirus 1; experiment: Antiviral activity against HSV 1 infected in African green monkey Vero cells assessed as reduction in plaque formation incubated for 36 hrs by crystal violet staining based assay; format: functional, organism-based; conditions: vero; how it was run: as §3
[17] = system: Human betaherpesvirus 5; experiment: Inhibition of viral protein expression in HCMV Towne infected in human HFF cells assessed as reduction in UL44 expression at 3 uM treated with compound following viral infection at MOI of 1 PFU/cell measured at 72 hrs post infection by Western blot analysis; format: functional, organism-based; conditions: strain Towne; how it was run: as §2
[18] = system: Human betaherpesvirus 5; experiment: Antiviral activity against GCV-resistant HCMV Towne infected in human HFF cells assessed as reduction in plaque formation treated with compound following viral infection and incubated for 8 to 10 days by crystal violet staining based assay; format: functional, organism-based; conditions: Human betaherpesvirus 5, strain Towne
[19] = system: Human betaherpesvirus 5; experiment: Inhibition of viral protein expression in HCMV Towne infected in human HFF cells assessed as reduction in IE1 expression at 3 uM treated with compound following viral infection at MOI of 1 PFU/cell measured at 72 hrs post infection by Western blot analysis; format: functional, organism-based; conditions: strain Towne; how it was run: as §2
[20] = system: Human betaherpesvirus 5; experiment: Antiviral activity against HCMV TB40 infected in human HFF cells assessed as reduction in plaque formation at 1 to 10 uM treated with compound following viral infection at MOI of 100 PFU/ml and measured after 10 days by crystal violet staining based assay; format: functional, organism-based
[21] = system: Human betaherpesvirus 5; experiment: Inhibition of viral protein expression in HCMV Towne infected in human HFF cells assessed as reduction in IE2 expression at 3 uM treated with compound for 24 hrs followed by viral infection at MOI of 1 PFU/cell measured at 72 hrs post infection by Western blot analysis; format: functional, organism-based; conditions: strain Towne; how it was run: as §1
[22] = system: Human betaherpesvirus 5; experiment: Antiviral activity against HCMV Towne infected in human HFF cells assessed as reduction in plaque formation treated with compound following viral infection at MOI of 1 PFU/cell and measured at 10 days post-infection in presence of letermovir by crystal violet staining based assay; format: functional, organism-based; conditions: Human betaherpesvirus 5, strain Towne, 240 h

## COc1ccc(Cl)cc1C(=O)Nc1ccc(NC(=O)c2ccco2)cc1
[1]
  inhibition: inactive
[2]
  inhibition: inactive
[3]
  EC50: Not Active
[4]
  Activity: Active
[5]
  inhibition: Active
[6]
  inhibition: Active
[7]
  EC50: Not Active
[8]
  pEC50: 6.26
[9]
  inhibition: inactive
[10]
  inhibition: inactive
[11]
  inhibition: inactive
[12]
  inhibition: Active
[13]
  CC50: > 500000 nM
[14]
  inhibition: Active
[15]
  inhibition: inactive
[16]
  EC50: Not Active
[17]
  inhibition: inactive
[18]
  pEC50: 6.60
[19]
  inhibition: inactive
[20]
  Activity: Active
[21]
  inhibition: inactive
[22]
  pEC50: 6.49
